Reference: ChEMBL document CHEMBL2321734, “Novel antiviral activity of l-dideoxy bicyclic nucleoside analogues versus vaccinia and measles viruses in vitro” (J Med Chem, 2013)
The source made the active and inactive calls. No cut-off for these calls is given here.

Assays:
BSC-1 [1] = assay: Cytotoxicity against african green monkey BSC1 cells infected with Vaccinia virus-WR luciferase reporter virus v3 assessed as visible cytotoxic effect at 10 uM incubated for 30 mins prior to inoculation measured after 2 hrs by phase contrast microscopic analysis; assay type: cell-based; conditions: chlorocebus aethiops, bsc-1, 2 h
Vaccinia virus [2] = assay: Antiviral activity against Vaccinia virus WR expressing luciferase reporter virus v3 infected in rabbit RK13 cells assessed as inhibition of early stages of VACV replication at 10 uM incubated for 30 mins prior to inoculation measured after 2 hrs by luciferase reporter gene assay relative to control; assay type: functional; conditions: Orthopoxvirus vaccinia, RK-13
BSC-1 [3] = assay: Cytotoxicity against african green monkey BSC1 cells infected with Vaccinia virus-WR after 4 days; assay type: cell-based; conditions: chlorocebus aethiops, bsc-1, 96 h
[4] = Cytotoxicity against human HFFF cells assessed as cell viability by CellTitre-Glo Luminescent Cell Viability assay; assay type: cell-based
[5] = Cytotoxicity against african green monkey BSC1 cells assessed as ATP levels […] by CellTitre-Glo Luminescent Cell Viability assay; assay type: cell-based, BSC-1; conditions: chlorocebus aethiops
Vaccinia virus [6] = assay: Antiviral activity against Vaccinia virus WR infected in african green monkey BSC1 cells after 4 days by plaque reduction assay; assay type: functional, organism-based; conditions: Orthopoxvirus vaccinia, BSC-1, 96 h
Measles morbillivirus [7] = assay: Antiviral activity against wild type Measles virus mWTFb infected in simian B95a cells assessed as virus-induced cytopathogenicity incubated for 30 mins prior to inoculation measured after 3 days by phase contrast microscopy; assay type: functional, organism-based
Vaccinia virus [8] = assay: Ratio of cidofovir IC50 to compound IC50 for Vaccinia virus WR; assay type: functional, Orthopoxvirus vaccinia
Measles morbillivirus [9] = assay: Ratio of ribavirin TCID50 to compound TCID50 for wild type Measles virus mWTFb; assay type: functional
Measles morbillivirus [10] = assay: Antiviral activity against Measles virus Edmonston infected in simian B95a cells assessed as virus-induced cytopathogenicity incubated for 30 mins prior to inoculation measured after 3 days by phase contrast microscopy; assay type: functional
Summary of the method: (§1)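 Cells grown to 80% confluence in 96-well plates and pretreated 30 min with drug-containing medium. Infection was 100 pfu (HSV-1/2, adenovirus 5) or 100 sfu (measles) per well, then 3 days in DMEM without FBS or antibiotics with drug at 1–100 µM. CPE was scored by phase contrast against virus-only controls. TCID50 is the 50% CPE reduction, averaged over 3 experiments by Reed–Muench.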

Human alphaherpesvirus 2 [11] = assay: Antiviral activity against HSV 2 NCPV 132349 infected in african green monkey BSC-1 cells assessed as virus-induced cytopathogenicity incubated for 30 mins prior to inoculation measured after 3 days by phase contrast microscopy; assay type: functional; summary of the method: as §1
Human alphaherpesvirus 2 [12] = assay: Antiviral activity against HSV 2 NCPV 132349 infected in human HFFF cells assessed as virus-induced cytopathogenicity incubated for 30 mins prior to inoculation measured after 3 days by phase contrast microscopy; assay type: functional; summary of the method: as §1
Human alphaherpesvirus 1 [13] = assay: Antiviral activity against HSV 1 NCPV 17+ infected in african green monkey BSC-1 cells assessed as virus-induced cytopathogenicity incubated for 30 mins prior to inoculation measured after 3 days by phase contrast microscopy; assay type: functional; summary of the method: as §1
Human alphaherpesvirus 1 [14] = assay: Antiviral activity against HSV 1 NCPV 17+ infected in human HFFF cells assessed as virus-induced cytopathogenicity incubated for 30 mins prior to inoculation measured after 3 days by phase contrast microscopy; assay type: functional; summary of the method: as §1
Measles morbillivirus [15] = assay: Antiviral activity against Measles virus Edmonston infected in african green monkey BSC-1 cells assessed as virus-induced cytopathogenicity incubated for 30 mins prior to inoculation measured after 3 days by phase contrast microscopy; assay type: functional; summary of the method: as §1
Human adenovirus 5 [16] = assay: Antiviral activity against Adenovirus type 5 ATCC VR-5 infected in african green monkey BSC1 cells assessed as virus-induced cytopathogenicity incubated for 30 mins prior to inoculation measured after 3 days by phase contrast microscopy; assay type: functional, BSC-1; summary of the method: as §1
Human adenovirus 5 [17] = assay: Antiviral activity against Adenovirus type 5 ATCC VR-5 infected in human HFFF cells assessed as virus-induced cytopathogenicity incubated for 30 mins prior to inoculation measured after 3 days by phase contrast microscopy; assay type: functional; summary of the method: as §1
[18] = Selectivity index, ratio of CC50 for african green monkey BSC1 cells to IC50 for Vaccinia virus-WR; assay type: functional, BSC-1

SMILES: CCCCCCCCCCCCc1cc2cn([C@@H]3CC[C@H](CO)O3)c(=O)nc2o1
- Activity (BSC-1 [1]): Non-toxic
- inhibition at 10 µM (Vaccinia virus [2]): 96.4%

SMILES: CCCCCCCCc1cc2cn([C@@H]3CC[C@H](CO)O3)c(=O)nc2o1
- Activity (BSC-1 [1]): Non-toxic
- inhibition at 10 µM (Vaccinia virus [2]): 41.9%

SMILES: COCCCCCCCCCCCCCc1cc2cn([C@@H]3CC[C@H](CO)O3)c(=O)nc2o1
- Activity (BSC-1 [1]): Non-toxic
- inhibition at 10 µM (Vaccinia virus [2]): 60.5%

SMILES: CCCCCCCCCc1cc2cn([C@@H]3CC[C@H](CO)O3)c(=O)nc2o1
- Activity (BSC-1 [1]): Non-toxic
- inhibition at 10 µM (Vaccinia virus [2]): 38.1%

SMILES: CC(C)(C)OCCCCCCCCCc1cc2cn([C@@H]3CC[C@H](CO)O3)c(=O)nc2o1
- Activity (BSC-1 [1]): Non-toxic
- inhibition at 10 µM (Vaccinia virus [2]): 70.7%

SMILES: CCC(C)OCCCCCCCCCc1cc2cn([C@@H]3CC[C@H](CO)O3)c(=O)nc2o1 (some centres not stated)
- Activity (BSC-1 [1]): Non-toxic
- inhibition at 10 µM (Vaccinia virus [2]): 69.9%

SMILES: CCCCCCCCCCc1cc2cn([C@@H]3CC[C@H](CO)O3)c(=O)nc2o1
- Activity (BSC-1 [1]): Non-toxic
- inhibition at 10 µM (Vaccinia virus [2]): 45.7%

SMILES: CCCOCCCCCCCCCc1cc2cn([C@@H]3CC[C@H](CO)O3)c(=O)nc2o1
- Activity (BSC-1 [3]): Non-toxic
- Activity (BSC-1 [1]): Non-toxic
- CC50 [4]: > 100 µM
- CC50 at 96 h [5]: 89.1 µM
- IC50 (Vaccinia virus [6]): 1.9 µM
- inhibition at 10 µM (Vaccinia virus [2]): 46.8%

SMILES: Nc1ccn(C[C@@H](CO)OCP(=O)(O)O)c(=O)n1 [CIDOFOVIR]
- inhibition (Measles morbillivirus [7]): inactive
- CC50 [4]: > 100 µM
- CC50 at 96 h [5]: > 100 µM
- IC50 (Vaccinia virus [6]): 11.5 µM
- inhibition at 10 µM (Vaccinia virus [2]): 94.6%

SMILES: CCCCCCOCCCCCCCCCc1cc2cn([C@@H]3CC[C@H](CO)O3)c(=O)nc2o1
- Ratio IC50 (Vaccinia virus [8]): 60
- Activity (BSC-1 [3]): Non-toxic
- Activity (BSC-1 [1]): Non-toxic
- CC50 [4]: > 100 µM
- CC50 at 96 h [5]: 74.1 µM
- IC50 (Vaccinia virus [6]): 0.19 µM
- inhibition at 10 µM (Vaccinia virus [2]): 35.7%

SMILES: CCOCCCCCCCCCc1cc2cn([C@@H]3CC[C@H](CO)O3)c(=O)nc2o1
- Activity (BSC-1 [3]): Non-toxic
- Activity (BSC-1 [1]): Non-toxic
- CC50 [4]: > 100 µM
- CC50 at 96 h [5]: 79.4 µM
- IC50 (Vaccinia virus [6]): 12.9 µM
- inhibition at 10 µM (Vaccinia virus [2]): 79.9%

SMILES: CCCCCOCCCCCCCCCc1cc2cn([C@@H]3CC[C@H](CO)O3)c(=O)nc2o1
- Ratio IC50 (Vaccinia virus [8]): 60
- Ratio (Measles morbillivirus [9]): 150
- TCID50 (Measles morbillivirus [10]): >50 µM
- TCID50 (Human alphaherpesvirus 2 [11]): >50 µM
- TCID50 (Human alphaherpesvirus 2 [12]): >50 µM
- TCID50 (Human alphaherpesvirus 1 [13]): >50 µM
- TCID50 (Human alphaherpesvirus 1 [14]): >50 µM
- TCID50 (Measles morbillivirus [15]): >50 µM
- TCID50 (Human adenovirus 5 [16]): >50 µM
- TCID50 (Human adenovirus 5 [17]): >50 µM
- Activity (BSC-1 [3]): Non-toxic
- Activity (BSC-1 [1]): Non-toxic
- Ratio CC50/IC50 [18]: >500
- CC50 [4]: > 100 µM
- CC50 at 96 h [5]: > 100 µM
- IC50 (Vaccinia virus [6]): 0.19 µM
- inhibition at 10 µM (Vaccinia virus [2]): 27.7%

SMILES: CCCCCCOCCCCCCCCc1cc2cn([C@@H]3CC[C@H](CO)O3)c(=O)nc2o1
- Activity (BSC-1 [3]): Non-toxic
- Activity (BSC-1 [1]): Non-toxic
- IC50 (Vaccinia virus [6]): 1.7 µM
- inhibition at 10 µM (Vaccinia virus [2]): 37.2%

SMILES: NC(=O)c1ncn([C@@H]2O[C@H](CO)[C@@H](O)[C@H]2O)n1 [RIBAVIRIN]
- IC50 (Measles morbillivirus [7]): 1160 µM

SMILES: CC(C)COCCCCCCCCCc1cc2cn([C@@H]3CC[C@H](CO)O3)c(=O)nc2o1
- Activity (BSC-1 [1]): Non-toxic
- inhibition at 10 µM (Vaccinia virus [2]): 64.3%

SMILES: CCCCCCCc1cc2cn([C@@H]3CC[C@H](CO)O3)c(=O)nc2o1
- Activity (BSC-1 [1]): Non-toxic
- inhibition at 10 µM (Vaccinia virus [2]): 43.2%

SMILES: CCCCOCCCCCCCCCc1cc2cn([C@@H]3CC[C@H](CO)O3)c(=O)nc2o1
- Activity (BSC-1 [3]): Non-toxic
- Activity (BSC-1 [1]): Non-toxic
- CC50 [4]: > 100 µM
- CC50 at 96 h [5]: > 100 µM
- IC50 (Vaccinia virus [6]): 1.8 µM
- inhibition at 10 µM (Vaccinia virus [2]): 27.5%

SMILES: CCCCCCc1cc2cn([C@@H]3CC[C@H](CO)O3)c(=O)nc2o1
- Activity (BSC-1 [1]): Non-toxic
- inhibition at 10 µM (Vaccinia virus [2]): 70.7%

SMILES: CCCCCCCCCCCCCOCc1cc2cn([C@@H]3CC[C@H](CO)O3)c(=O)nc2o1
- Activity (BSC-1 [3]): Non-toxic
- Activity (BSC-1 [1]): Non-toxic
- IC50 (Vaccinia virus [6]): 3.4 µM
- inhibition at 10 µM (Vaccinia virus [2]): 43.9%

SMILES: COC[C@H]1OC(=O)c2coc3c2[C@@]1(C)C1=C(C3=O)[C@@H]2CCC(=O)[C@@]2(C)C[C@H]1OC(C)=O [WORTMANNIN]
- IC50 (Measles morbillivirus [7]): 75 µM

SMILES: CC(C)OCCCCCCCCCc1cc2cn([C@@H]3CC[C@H](CO)O3)c(=O)nc2o1
- Activity (BSC-1 [1]): Non-toxic
- inhibition at 10 µM (Vaccinia virus [2]): 79.9%

SMILES: CCCCc1ccc(-c2cc3cn([C@@H]4CC[C@H](CO)O4)c(=O)nc3o2)cc1
- Activity (BSC-1 [1]): Non-toxic
- inhibition at 10 µM (Vaccinia virus [2]): 43.7%

SMILES: CCCCCCCCCCOCCCCc1cc2cn([C@@H]3CC[C@H](CO)O3)c(=O)nc2o1
- Activity (BSC-1 [3]): Non-toxic
- Activity (BSC-1 [1]): Non-toxic
- IC50 (Vaccinia virus [6]): 2.2 µM
- inhibition at 10 µM (Vaccinia virus [2]): 26.1%

SMILES: CCCCCc1ccc(-c2cc3cn([C@@H]4CC[C@H](CO)O4)c(=O)nc3o2)cc1
- Activity (BSC-1 [1]): Non-toxic
- inhibition at 10 µM (Vaccinia virus [2]): 73.6%
